Assay results as given in ChEMBL document CHEMBL3826914, “Selective photodepletion of malignant T cells in extracorporeal photopheresis with selenorhodamine photosensitizers” (Bioorg Med Chem, 2016).

system: ABCB1; test: Permeability from apical to basolateral side in dog MDCK2-MDR1 cells expressing ABCB1 at 5 uM after 30 mins in presence of compound 15 by LC-MS/MS analysis; type: ADME, cell-based, Canis lupus familiaris, MDCK-II; conditions: MDCK-MDR1, with compound 15 (concentration not stated), read-out: permeability
Summary of the method: (§1)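 MDR1-transfected MDCKII cells (passage 16–42) were seeded at 50,000 cells cm^-2 on Transwell filters and used on day 6. Monolayers were rinsed in DPBS with 10^-2 M HEPES, pH 7.4, at 37 °C. They were preincubated 30 min in 4.3 mg/mL BSA/DPBSH with or without 5×10^-6 M P-gp inhibitor. 5 μM dye was added apically or basolaterally and samples taken after 1 h at 37 °C with nutation. Quantitation was by LC-MS/MS; P_passive is the mean of P_AB and P_BA under full inhibition. Mean ± SD.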

Structure (SMILES) | Papp A→B at 0.5 h, 5 µM [×10⁻⁶ cm/s]
C[N+]1=c2cc3c(cc2C(C)(C)CC1)=C(c1ccc(C(=S)N2CCCCC2)s1)c1cc2c4c(c1[Se]3)CCCN4CCC2.[Cl-] | 0.046

system: not listed separately; test: Drug extrusion in human CD8 positive cells assessed as change in mean fluorescence intensity at 5 x 10^-8 M preincubated for 20 mins followed by growth in photosensitizer-free media for 30 mins by flow cytometric analysis relative to control; type: cell-based; conditions: 0.5 h, 0.05 µM

Structure (SMILES) | Activity [%]
C[N+]1=c2cc3c(cc2C(C)(C)CC1)=C(c1ccc(C(=S)N2CCCCC2)s1)c1cc2c4c(c1[Se]3)CCCN4CCC2.[Cl-] | 51

system: ABCB1; test: Permeability from apical to basolateral side in dog MDCK2-MDR1 cells expressing ABCB1 at 5 uM after 30 mins in absence of compound 15 by LC-MS/MS analysis; type: ADME, cell-based, Canis lupus familiaris, MDCK-II; conditions: MDCK-MDR1, read-out: permeability; summary of the method: as §1

Structure (SMILES) | Papp A→B at 0.5 h, 5 µM [×10⁻⁶ cm/s]
C[N+]1=c2cc3c(cc2C(C)(C)CC1)=C(c1ccc(C(=S)N2CCCCC2)s1)c1cc2c4c(c1[Se]3)CCCN4CCC2.[Cl-] | 0.044

system: not listed separately; test: Drug extrusion in SEB-stimulated human CD25 positive cells assessed as mean fluorescence intensity at 5 x 10^-8 M preincubated for 20 mins followed by growth in photosensitizer-free media for 30 mins by flow cytometric analysis relative to control; conditions: 0.5 h, 0.05 µM

Structure (SMILES) | Flu intensity [a.u.]
C[N+]1=c2cc3c(cc2C(C)(C)CC1)=C(c1ccc(C(=S)N2CCCCC2)s1)c1cc2c4c(c1[Se]3)CCCN4CCC2.[Cl-] | 33800

system: ABCB1; test: Permeability from basolateral to apical side in dog MDCK2-MDR1 cells expressing ABCB1 at 5 uM after 30 mins in presence of compound 15 by LC-MS/MS analysis; type: ADME, cell-based, Canis lupus familiaris, MDCK-II; conditions: MDCK-MDR1, with compound 15 (concentration not stated), read-out: permeability; summary of the method: as §1

Structure (SMILES) | Papp B→A at 0.5 h, 5 µM [×10⁻⁶ cm/s]
C[N+]1=c2cc3c(cc2C(C)(C)CC1)=C(c1ccc(C(=S)N2CCCCC2)s1)c1cc2c4c(c1[Se]3)CCCN4CCC2.[Cl-] | 0.032

system: ABCB1; test: Permeability from basolateral to apical side in dog MDCK2-MDR1 cells expressing ABCB1 at 5 uM after 30 mins in absence of compound 15 by LC-MS/MS analysis; type: ADME, cell-based, Canis lupus familiaris, MDCK-II; conditions: MDCK-MDR1, read-out: permeability; summary of the method: as §1

Structure (SMILES) | Papp B→A at 0.5 h, 5 µM [×10⁻⁶ cm/s]
C[N+]1=c2cc3c(cc2C(C)(C)CC1)=C(c1ccc(C(=S)N2CCCCC2)s1)c1cc2c4c(c1[Se]3)CCCN4CCC2.[Cl-] | 0.88

system: not listed separately; test: Drug uptake in SEB-stimulated human CD25 positive cells assessed as mean fluorescence intensity at 5 x 10^-8 M preincubated for 20 mins followed by growth in photosensitizer-free media for 30 mins by flow cytometric analysis relative to control; conditions: 0.5 h, 0.05 µM

Structure (SMILES) | Flu intensity [a.u.]
C[N+]1=c2cc3c(cc2C(C)(C)CC1)=C(c1ccc(C(=S)N2CCCCC2)s1)c1cc2c4c(c1[Se]3)CCCN4CCC2.[Cl-] | 43300

system: HuT78; conditions: human, hut78, 0.5 h, 0.075 µM

Structure (SMILES) | Flu intensity [a.u.]
C[N+]1=c2cc3c(cc2C(C)(C)CC1)=C(c1ccc(C(=S)N2CCCCC2)s1)c1cc2c4c(c1[Se]3)CCCN4CCC2.[Cl-] | 42000

system: not listed separately; test: Drug extrusion in human CD3 positive cells assessed as change in mean fluorescence intensity at 5 x 10^-8 M preincubated for 20 mins followed by growth in photosensitizer-free media for 30 mins by flow cytometric analysis relative to control; type: cell-based; conditions: 0.5 h, 0.05 µM

Structure (SMILES) | Activity [%]
C[N+]1=c2cc3c(cc2C(C)(C)CC1)=C(c1ccc(C(=S)N2CCCCC2)s1)c1cc2c4c(c1[Se]3)CCCN4CCC2.[Cl-] | 36.8

system: HuT78; conditions: human, hut78, 0.5 h, 0.075 µM; remark: another data set of the same source

Structure (SMILES) | Flu intensity [a.u.]
C[N+]1=c2cc3c(cc2C(C)(C)CC1)=C(c1ccc(C(=S)N2CCCCC2)s1)c1cc2c4c(c1[Se]3)CCCN4CCC2.[Cl-] | 36000

system: HuT78; test: Drug uptake in GFP expressing human HUT78 cells co-cultured with non-stimulated human PBMC cells assessed as change in mean fluorescence intensity at 7.5 x 10^-8 M after 20 mins followed by growth in photosensitizer-free media for 30 mins by flow cytometric analysis relative to control; type: cell-based; conditions: hut78, 0.5 h, 0.075 µM

Structure (SMILES) | Activity [%]
C[N+]1=c2cc3c(cc2C(C)(C)CC1)=C(c1ccc(C(=S)N2CCCCC2)s1)c1cc2c4c(c1[Se]3)CCCN4CCC2.[Cl-] | 28.2

system: not listed separately; test: Drug extrusion in human CD4 positive cells assessed as change in mean fluorescence intensity at 5 x 10^-8 M preincubated for 20 mins followed by growth in photosensitizer-free media for 30 mins by flow cytometric analysis relative to control; type: cell-based; conditions: 0.5 h, 0.05 µM

Structure (SMILES) | Activity [%]
C[N+]1=c2cc3c(cc2C(C)(C)CC1)=C(c1ccc(C(=S)N2CCCCC2)s1)c1cc2c4c(c1[Se]3)CCCN4CCC2.[Cl-] | 37.7

system: not listed separately; test: Drug extrusion in SEB-stimulated human CD25 negative cells assessed as mean fluorescence intensity at 5 x 10^-8 M preincubated for 20 mins followed by growth in photosensitizer-free media for 30 mins by flow cytometric analysis relative to control; conditions: 0.5 h, 0.05 µM

Structure (SMILES) | Flu intensity [a.u.]
C[N+]1=c2cc3c(cc2C(C)(C)CC1)=C(c1ccc(C(=S)N2CCCCC2)s1)c1cc2c4c(c1[Se]3)CCCN4CCC2.[Cl-] | 9500

system: HuT78; test: (§2) Phototoxicity in GFP expressing human HUT78 cells co-cultured with human PBMC cells assessed as cell survival at 7.5 x 10^-8 M preincubated 20 mins in photosensitizer media followed by growth in photosensitizer-free media for 30 mins measured 18 hrs after exposure to 5 J/cm2 irradiation by FACS analysis; type: functional; conditions: HuT78, light or radiation study, read-out: Survival
Summary of the method: (§3)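 Non-stimulated PBMCs from healthy donors (Ficoll-separated) were mixed 5:1 with GFP-transfected, sorted (>98%) HUT-78 cells. Cells took up 7.5×10^-8 M photosensitizer for 20 min, then spent 30 min in dye-free medium. They were exposed to 5 J cm^-2 light (600 nm LED) with rotation at 180 rpm. Survival was gated by FACS (GFP, CD3, CD4, CD8) 18 h later versus non-irradiated controls. Triplicate; mean ± SEM.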

Structure (SMILES) | viability at 0.075 µM [%]
C[N+]1=c2cc3c(cc2C(C)(C)CC1)=C(c1ccc(C(=S)N2CCCCC2)s1)c1cc2c4c(c1[Se]3)CCCN4CCC2.[Cl-] | 0.7

system: not listed separately; test: N-octanol/water partition coefficient, logP of the compound at 23 degC after 1 hr by HPLC based shake flask method; type: physicochemical; conditions: not given
Summary of the method: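 Shake-flask method using 1-octanol: 3–5 min of mixing, then 1 h settling. Equilibration and measurement were at 23 °C, in triplicate.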

Structure (SMILES) | logP
C[N+]1=c2cc3c(cc2C(C)(C)CC1)=C(c1ccc(C(=S)N2CCCCC2)s1)c1cc2c4c(c1[Se]3)CCCN4CCC2.[Cl-] | 3.78

system: not listed separately; test: as §2, with “Phototoxicity human CD3 positive cells co-cultured with” for “Phototoxicity in”, “HUT78” for “HUT78 cells co-cultured with human PBMC”; type: cell-based; conditions: read-out: Survival; summary of the method: as §3

Structure (SMILES) | viability at 18 h, 0.075 µM [%]
C[N+]1=c2cc3c(cc2C(C)(C)CC1)=C(c1ccc(C(=S)N2CCCCC2)s1)c1cc2c4c(c1[Se]3)CCCN4CCC2.[Cl-] | 0.4

system: not listed separately; test: Drug extrusion in SEB-stimulated human CD25 negative cells assessed as change in mean fluorescence intensity at 5 x 10^-8 M preincubated for 20 mins followed by growth in photosensitizer-free media for 30 mins by flow cytometric analysis relative to control; conditions: 0.5 h, 0.05 µM

Structure (SMILES) | Activity [%]
C[N+]1=c2cc3c(cc2C(C)(C)CC1)=C(c1ccc(C(=S)N2CCCCC2)s1)c1cc2c4c(c1[Se]3)CCCN4CCC2.[Cl-] | 32.9

system: not listed separately; test: Drug extrusion in SEB-stimulated human CD25 positive cells assessed as change in mean fluorescence intensity at 5 x 10^-8 M preincubated for 20 mins followed by growth in photosensitizer-free media for 30 mins by flow cytometric analysis relative to control; conditions: 0.5 h, 0.05 µM

Structure (SMILES) | Activity [%]
C[N+]1=c2cc3c(cc2C(C)(C)CC1)=C(c1ccc(C(=S)N2CCCCC2)s1)c1cc2c4c(c1[Se]3)CCCN4CCC2.[Cl-] | 22

system: ABCB1; test: Passive permeability in dog MDCK2-MDR1 cells expressing ABCB1 at 5 uM after 30 mins in presence of compound 15 by LC-MS/MS analysis; type: ADME, cell-based, Canis lupus familiaris, MDCK-II; conditions: MDCK-MDR1, with compound 15 (concentration not stated), read-out: permeability; summary of the method: as §1

Structure (SMILES) | Papp at 0.5 h, 5 µM [×10⁻⁶ cm/s]
C[N+]1=c2cc3c(cc2C(C)(C)CC1)=C(c1ccc(C(=S)N2CCCCC2)s1)c1cc2c4c(c1[Se]3)CCCN4CCC2.[Cl-] | < 0.1

system: not listed separately; test: Drug uptake in SEB-stimulated human CD25 negative cells assessed as mean fluorescence intensity at 5 x 10^-8 M preincubated for 20 mins followed by growth in photosensitizer-free media for 30 mins by flow cytometric analysis relative to control; conditions: 0.5 h, 0.05 µM

Structure (SMILES) | Flu intensity [a.u.]
C[N+]1=c2cc3c(cc2C(C)(C)CC1)=C(c1ccc(C(=S)N2CCCCC2)s1)c1cc2c4c(c1[Se]3)CCCN4CCC2.[Cl-] | 14100
